Like-named read-outs stand apart in the source and are kept apart here.
Key:
opioid receptors [1] = details: pharmacological experiments; ref Watanabe et al., 1997; cited from earlier work
[2] = Stability of 7-OHMG in rat plasma QC samples; type: in vitro ADME; details: for Concentration measured: n=6
[3] = at equi-antinociceptive doses; ref Matsumoto et al., 2006; cited from earlier work
mice = details: ref Matsumoto et al., 2005, cited from earlier work
μ-opioid receptors = details: ref Matsumoto et al., 2004, 2006; cited from earlier work
opioid receptors [4] = details: in vitro assays; ref Horie et al., 2005; cited from earlier work
[5] = Intravenous pharmacokinetic study in rats; type: in vivo; details: 4 mg/kg IV bolus, male Sprague Dawley rats, n=6, mean ± SD
Outline: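 Male rats 240-250 g, housed 48 h, fasted 12 h predose and 4 h postdose, water free. Dosed via jugular vein cannula, 30 s bolus in 10% PEG 400 in water, prepared same day. Chloroform liquid-liquid extraction with tryptoline internal standard. Noncompartmental analysis.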

[6] = rat plasma, long term 30 days at -20 °C, spiked 20 ng/mL
[7] = rat plasma, long term 30 days at -20 °C, spiked 600 ng/mL
[8] = rat plasma, long term 30 days at -20 °C, spiked 3200 ng/mL
[9] = rat plasma, short term 12 hr at 25 °C, spiked 20 ng/mL
[10] = rat plasma, short term 12 hr at 25 °C, spiked 600 ng/mL
[11] = rat plasma, short term 12 hr at 25 °C, spiked 3200 ng/mL
[12] = rat plasma, three freeze thaw cycles, spiked 20 ng/mL
[13] = rat plasma, three freeze thaw cycles, spiked 600 ng/mL
[14] = rat plasma, three freeze thaw cycles, spiked 3200 ng/mL
[15] = reconstituted plasma extract, auto sampler 12 hr at 25 °C, spiked 20 ng/mL
[16] = reconstituted plasma extract, auto sampler 12 hr at 25 °C, spiked 600 ng/mL

## mitragynine
Opioid receptors [1]
  Effect on opioid receptors: agonistic effects on opioid receptors

## CC[C@@H]1CN2CC[C@@]3(O)C(=Nc4cccc(OC)c43)[C@@H]2C[C@@H]1/C(=C\OC)C(=O)OC [7-OHMG, 7-hydroxymitragynine]
[2]; 12 h at room temperature
  Short-term stability in plasma: stable
[2]; 12 h in auto-sampler at 25 °C
  Auto-sampler stability of reconstituted samples: stable
[2]; 30 days at -20 °C
  Long-term stability in plasma: stable
[2]; [6]
  Accuracy (measured vs spiked concentration): 98%
  Concentration measured: 19.6 ± 0.8 ng/mL
[2]; [7]
  Accuracy (measured vs spiked concentration): 101.7%
  Concentration measured: 610.4 ± 28.8 ng/mL
[2]; [8]
  Accuracy (measured vs spiked concentration): 95.6%
  Concentration measured: 3058.2 ± 320.4 ng/mL
[2]; [9]
  Accuracy (measured vs spiked concentration): 101.5%
  Concentration measured: 20.3 ± 1.3 ng/mL
[2]; [10]
  Accuracy (measured vs spiked concentration): 108.8%
  Concentration measured: 652.7 ± 17.8 ng/mL
[2]; [11]
  Accuracy (measured vs spiked concentration): 102.8%
  Concentration measured: 3289.4 ± 197.2 ng/mL
[2]; [12]
  Accuracy (measured vs spiked concentration): 102%
  Concentration measured: 20.4 ± 0.3 ng/mL
[2]; [13]
  Accuracy (measured vs spiked concentration): 105.2%
  Concentration measured: 631.3 ± 40.2 ng/mL
[2]; [14]
  Accuracy (measured vs spiked concentration): 103.5%
  Concentration measured: 3312.5 ± 163.5 ng/mL
[2]; [15]
  Accuracy (measured vs spiked concentration): 95.5%
  Concentration measured: 19.1 ± 0.7 ng/mL
[2]; [16]
  Accuracy (measured vs spiked concentration): 94.7%
  Concentration measured: 568.3 ± 43.9 ng/mL
[2]; reconstituted plasma extract, auto sampler 12 hr at 25 °C, spiked 3200 ng/mL
  Accuracy (measured vs spiked concentration): 99.8%
[2]; three freeze-thaw cycles, stored at -20 °C and thawed to room temperature
  Freeze-thaw stability in plasma: stable
[3]
  Times less constipating than morphine: 4.9-6.4 times
mice; 1 mg/kg dose
  Place preference: slight place preference
mice; 2 mg/kg dose
  Place preference: strong place preference
μ-opioid receptors
  Affinity for μ- versus δ- and κ-opioid receptors: higher affinity for μ-opioid receptors relative to the δ- and κ- receptors
Opioid receptors [4]
  Opioid agonistic effect among constituents of Mitragyna speciosa: most potent effect
[5]
  AUC0→∞: 98.3 ± 32.1 µg·min/mL
  CL: 44.2 ± 14.8 mL/min/kg
  Cmax: 3000 ± 300 ng/mL
  MRT: 70.9 ± 10.0 min
  T1/2: 22.9 ± 3.6 min
  Vd: 1.5958 ± 0.5863 L/kg

— publication PMC4029328 (Biomedical chromatography : BMC, 2013)
